Results on eight compounds are retold here after PMC9723933 (The Journal of Biological Chemistry, 2022).

What is called IC50 is the concentration that inhibits the measured activity by half.

Experiment [1] has as its system M1373T and A684S mutant strains. Description: Relative drug resistance. Type of experiment: cell-based, yeast. The conditions noted are these: n = 4.
In the next experiment the test system is I685A mutant strain. In kind it is cell-based, yeast. The conditions noted are these: liquid YPD, 30 °C, n = 3.
A further experiment has as its system V1372A mutant strain. In kind it is cell-based, yeast. The conditions noted are these: liquid YPD, 30 °C, n = 3.
A further experiment deals with M1373A mutant strain. Briefly: Relative drug resistance in liquid YPD culture. Type of experiment: cell-based, yeast. The conditions noted are these: compared with ΔPdr5 control strain.
For experiment [2], the system named is F683L mutant strain. The conditions noted are these: original characterization; cited from earlier work.
The subject of experiment [3] is F683L mutant strain. Description: Relative drug resistance. Type of experiment: cell-based, yeast. The conditions noted are these: n = 4.
A further experiment has as its target Pdr5 WT (Saccharomyces cerevisiae, UniProt P33302). Description: Inhibition of Pdr5 ATPase activity in purified PM vesicles. In kind it is biochemical, yeast.
The next experiment has as its target Pdr5 V1372A (Saccharomyces cerevisiae, UniProt P33302, V1372A). Briefly: biochemical. In kind it is biochemical, yeast.
A further experiment has as its target Pdr5 I685A (Saccharomyces cerevisiae, UniProt P33302, I685A). Description: biochemical. Type of experiment: biochemical, yeast.
Experiment [4] concerns the target Pdr5 V1372A, I685A double mutant (Saccharomyces cerevisiae, UniProt P33302, I685A/V1372A). Briefly: biochemical. Also on record: species or system yeast.
The target of another experiment is Pdr5 G1371A (Saccharomyces cerevisiae, UniProt P33302, G1371A). Briefly: Inhibition of Pdr5 ATPase activity in purified PM vesicles. Type of experiment: biochemical, yeast. The conditions noted are these: relative to WT.
Chain of Pdr5 G1371A (P33302 whole entry G1371A): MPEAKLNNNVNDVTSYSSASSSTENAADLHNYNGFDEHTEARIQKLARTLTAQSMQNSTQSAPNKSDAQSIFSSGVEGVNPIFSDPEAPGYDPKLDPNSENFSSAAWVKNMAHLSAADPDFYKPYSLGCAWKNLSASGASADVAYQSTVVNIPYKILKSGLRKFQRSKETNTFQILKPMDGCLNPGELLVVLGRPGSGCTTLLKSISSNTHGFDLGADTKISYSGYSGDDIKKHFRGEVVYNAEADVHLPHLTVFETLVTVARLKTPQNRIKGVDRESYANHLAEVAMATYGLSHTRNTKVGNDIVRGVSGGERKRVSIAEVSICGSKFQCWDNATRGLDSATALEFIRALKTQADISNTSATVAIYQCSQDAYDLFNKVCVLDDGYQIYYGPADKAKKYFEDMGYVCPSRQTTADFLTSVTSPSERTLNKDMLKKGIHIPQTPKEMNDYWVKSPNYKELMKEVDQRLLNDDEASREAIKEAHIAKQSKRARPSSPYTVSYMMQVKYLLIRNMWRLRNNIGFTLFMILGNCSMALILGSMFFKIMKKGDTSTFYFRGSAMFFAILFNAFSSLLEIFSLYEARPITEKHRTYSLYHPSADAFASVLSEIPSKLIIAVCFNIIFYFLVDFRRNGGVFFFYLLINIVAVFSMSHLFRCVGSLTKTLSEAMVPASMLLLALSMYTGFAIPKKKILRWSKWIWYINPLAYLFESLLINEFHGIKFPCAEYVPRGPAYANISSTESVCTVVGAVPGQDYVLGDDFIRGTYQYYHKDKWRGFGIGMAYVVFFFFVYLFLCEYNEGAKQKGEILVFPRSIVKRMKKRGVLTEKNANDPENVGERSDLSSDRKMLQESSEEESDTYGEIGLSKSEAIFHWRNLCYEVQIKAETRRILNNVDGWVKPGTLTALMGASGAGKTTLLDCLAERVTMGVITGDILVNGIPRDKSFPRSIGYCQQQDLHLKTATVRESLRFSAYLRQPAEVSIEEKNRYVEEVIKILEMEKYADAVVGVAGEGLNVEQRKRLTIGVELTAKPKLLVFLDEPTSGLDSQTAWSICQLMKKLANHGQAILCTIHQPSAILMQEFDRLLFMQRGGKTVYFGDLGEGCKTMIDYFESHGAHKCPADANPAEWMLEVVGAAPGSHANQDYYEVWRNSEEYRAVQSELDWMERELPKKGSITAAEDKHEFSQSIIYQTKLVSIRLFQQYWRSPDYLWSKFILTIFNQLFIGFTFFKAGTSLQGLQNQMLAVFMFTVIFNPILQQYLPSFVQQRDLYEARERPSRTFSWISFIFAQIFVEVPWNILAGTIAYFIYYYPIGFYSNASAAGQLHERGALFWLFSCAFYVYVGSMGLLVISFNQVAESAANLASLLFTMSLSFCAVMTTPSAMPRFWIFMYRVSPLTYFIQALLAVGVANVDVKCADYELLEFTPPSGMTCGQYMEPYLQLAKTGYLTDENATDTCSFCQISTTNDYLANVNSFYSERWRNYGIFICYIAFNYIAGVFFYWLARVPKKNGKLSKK
In another experiment the target is Pdr5 WT control strain (Saccharomyces cerevisiae, UniProt P33302). Description: Whole-cell R6G transport against a concentration gradient. In kind it is cell-based, yeast. The conditions noted are these: median; 90 min, 30 °C, Hepes-glucose buffer. In a few lines:
(§1)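 Log-phase yeast grown in YPD at 30 °C, R-1 background with integrated PDR5 under its own promoter. 3 × 10^6 cells were incubated in 0.02 M Hepes with 1 mM glucose (pH 7.0) and 20 μM R6G at 30 °C for 90 min, then washed in cold glucose-free Hepes. Median retained fluorescence was read by flow cytometry from 10,000 cells, in arbitrary units; n ≥ 4.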

For the next experiment, the target named is Pdr5 F1369A mutant (Saccharomyces cerevisiae, UniProt P33302, F1369A). Briefly: Whole-cell R6G transport against a concentration gradient. Type of experiment: cell-based, yeast.
Chain of Pdr5 F1369A mutant (P33302 whole entry F1369A): as the sequence (P33302 whole entry G1371A) above, with F1369A, A1371G counted along it
For another experiment, the target named is Pdr5 G1371A strain (Saccharomyces cerevisiae, UniProt P33302, G1371A). Briefly: Whole-cell R6G transport against a concentration gradient. The conditions noted are these: median; 90 min, 30 °C, Hepes-glucose buffer. In kind it is cell-based, yeast. In short, it runs like this:
as §1

The target in another experiment is Pdr5 M1373A mutant (Saccharomyces cerevisiae, UniProt P33302, M1373A). Briefly: Whole-cell R6G transport against a concentration gradient. Type of experiment: cell-based, yeast. The conditions noted are these: median; 90 min, 30 °C, Hepes-glucose buffer.
Chain of Pdr5 M1373A mutant (P33302 whole entry M1373A): as the sequence (P33302 whole entry G1371A) above, with A1371G, M1373A counted along it
The next experiment concerns ΔPdr5 strain. The experiment is described as above. In kind it is cell-based, yeast. The conditions noted are these: median; 90 min, 30 °C, Hepes-glucose buffer.
Experiment [5] concerns Pdr5 I685A, V1372A double mutant. Described as above. In kind it is cell-based, yeast.
The test system of another experiment is Pdr5 F683L mutant. Briefly: Accumulation of R6G prior to glucose-mediated efflux. The conditions noted are these: 20 μM R6G, Hepes buffer, no glucose, 90 min. In kind it is cell-based, yeast.

Chain of Pdr5 V1372A (P33302 whole entry V1372A): as the sequence (P33302 whole entry G1371A) above, with A1371G, V1372A counted along it
Chain of Pdr5 I685A (P33302 whole entry I685A): as the sequence (P33302 whole entry G1371A) above, with I685A, A1371G counted along it
Chain of Pdr5 G1371A strain (P33302 whole entry G1371A): as the sequence (P33302 whole entry G1371A) above
Chain of Pdr5 V1372A, I685A double mutant (P33302 whole entry I685A/V1372A): as the sequence (P33302 whole entry G1371A) above, with I685A, A1371G, V1372A counted along it
Chain of Pdr5 WT (P33302 whole entry): as the sequence (P33302 whole entry G1371A) above, with A1371G counted along it
Chain of Pdr5 WT control strain (P33302 whole entry): as the sequence (P33302 whole entry G1371A) above, with A1371G counted along it

In the case of `C[C@@H]1C[C@@H]([C@H](O)CC2CC(=O)NC(=O)C2)C(=O)[C@@H](C)C1` [cycloheximide], in experiment [1], the “Sensitivity of M1373T and A684S mutants relative to WT” value was “mildly hypersensitive”. The “Resistance of I685A mutant relative to WT” value with I685A mutant strain is recorded as “mildly hyper-resistant”. Also, the “Resistance of V1372A mutant relative to WT” value with V1372A mutant strain is “hypersensitive”. In addition, the “Resistance of M1373A mutant” value in the experiment with M1373A mutant strain is recorded as “phenotypically indistinguishable from the ΔPdr5 control strain”. The “Sensitivity of F683L mutant” value in the experiment with F683L mutant strain [2] was “hypersensitive”.
Regarding `CC(=O)N1CCN(c2ccc(OCC3COC(Cn4ccnc4)(c4ccc(Cl)cc4Cl)O3)cc2)CC1` (stereo not shown) [ketoconazole], the “Rank of F683L mutant sensitivity among the four drugs” value in the experiment on F683L mutant strain [3] is “least sensitive”. The “Sensitivity of M1373T and A684S mutants relative to WT” value in [1] is “quite hypersensitive”.
Consider `OC(Cn1cncn1)(Cn1cncn1)c1ccc(F)cc1F` [fluconazole], for which the “Sensitivity of M1373T and A684S mutants relative to WT” value in experiment [1] is “quite hypersensitive”. In the experiment on F683L mutant strain [2], the “Sensitivity of F683L mutant” value is recorded as “hypersensitive”.
In the case of `c1ccc(-c2ccc(C(c3ccccc3)n3ccnc3)cc2)cc1` (stereo not shown) [bifonazole], the concentration for half-maximal inhibition (IC50) against Pdr5 WT amounted to 2.86 µM; at Pdr5 V1372A it was 3.29 µM; against Pdr5 I685A, 2.58 µM; in experiment [4], 13 µM. Besides, the “IC50 of single mutant V1372A compared with WT” value against Pdr5 V1372A (ATPase inhibition, in words) is recorded as “not significantly different from the WT”. In addition, on Pdr5 I685A (ATPase inhibition, in words), the “IC50 of single mutant I685A compared with WT” value is on record as “not significantly different from the WT”. Further, the “Sensitivity of G1371A ATPase to allosteric inhibition” value at Pdr5 G1371A was “strikingly hypersensitive”.
In the case of `C/C=C/C/C=C/CCC(=O)[C@H]1O[C@H]1C(N)=O` [cerulenin], the “Resistance of I685A mutant relative to WT” value in the experiment on I685A mutant strain is given as “hypersensitive”. The “Resistance of V1372A mutant relative to WT” value in the experiment on V1372A mutant strain was “hyper-resistant”.
The matching figures for `CC/C(=C(\c1ccccc1)c1ccc(OCCN(C)C)cc1)c1ccccc1` [tamoxifen]: “hypersensitive” and “hyper-resistant”.
For `CC/N=c1\cc2oc3cc(NCC)c(C)cc3c(-c3ccccc3C(=O)OCC)c-2cc1C` [R6G, rhodamine 6G], in the experiment on F683L mutant strain [3], the “Rank of F683L mutant sensitivity among the four drugs” value is recorded as “most sensitive”. The “Sensitivity of M1373T and A684S mutants relative to WT” value in [1] is “indistinguishable from the WT”. At Pdr5 WT control strain, the “Retained R6G fluorescence, WT control strain” value was 272.6 a.u. In addition, the “Retained fluorescence of F1369A mutant relative to WT control” value on Pdr5 F1369A mutant (against R6G gradient) was roughly 5 ×. Further, the “Retained R6G fluorescence, F1369A mutant” value at Pdr5 F1369A mutant (median, 90 min, 30 °C, Hepes-glucose buffer) is 1288 a.u. Besides, at Pdr5 G1371A strain, the “Retained R6G fluorescence, G1371A strain” value is recorded as 3093 a.u. Also, at Pdr5 M1373A mutant, the “Retained R6G fluorescence, M1373A mutant” value was determined as 4900 a.u. Further, the “Retained R6G fluorescence, ΔPdr5 strain” value in the experiment with ΔPdr5 strain is 5001 a.u. Moreover, the “Retained R6G in double mutant relative to WT strain” value in experiment [5] was “twice”. Besides, the “Fluorescence accumulated by F683L mutant relative to WT control” value with Pdr5 F683L mutant is reported as “about 3 ×”. In addition, the “Minimum inhibitory concentration of F683L mutant relative to WT value” in the experiment with F683L mutant strain [2] was “one-eighth”.
Regarding `CC(C)(C)C(=O)C(Oc1ccc(Cl)cc1)n1ccnc1` (stereo not shown) [climbazole], in the experiment with I685A mutant strain, the “Resistance of I685A mutant relative to WT” value is on record as “hypersensitive”. Besides, the “Resistance of V1372A mutant relative to WT” value in the experiment with V1372A mutant strain is “hypersensitive”. Moreover, the “Resistance of M1373A mutant” value in the experiment on M1373A mutant strain is listed as “phenotypically indistinguishable from the ΔPdr5 control strain”.
